The text below walks through data of PubChem BioAssay.

Calls of active or inactive are those of the source.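 The calls were made as follows, unless noted: active = visually confirmed hit in the image check and inhibition above 20%; inconclusive = visually confirmed hit but inhibition not above 20%; inactive = no visual hit in the image check.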

Assay [1] can be described thus: inhibitors of TNFa-induced NFkB p65 translocation, primary screen, imaging, HUVEC, MLSMR starter and 10KST1 sets (AID 438;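 active = inhibition above 20% together with a positive visual image hit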;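 also: compound added about 3h40 before a 20 min TNFalpha stimulation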;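 as to inhibition: signal is the nuclear over cytoplasmic p65 intensity ratio per well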). To be noted: HUVEC TNFa-induced p65 nuclear translocation; cell count: measured here: nuclei count (cytotoxicity indicator), at 2.08 µM; inhibition: at 2 µM, stronger effect = higher value, 0% TNFa-plus-vehicle, 100% no-TNFa wells.
The nature of assay [2]: inhibitors of E-selectin induction by TNFa, primary screen, imaging, HUVEC, immunofluorescence, MLSMR starter and 10KST1 sets (AID 487).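 As to inhibition: signal is fraction of cell area covered by stained E-selectin grains.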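 As to nuclei count: 100% = median nuclei count of all wells on the same plate.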 To be noted: HUVEC TNFalpha-induced E-selectin immunofluorescence imaging, at 2 µM; inhibition: stronger effect = higher value; nuclei count: measured here: cell number, toxicity.
A short description of assay [3]: DUSP6 inhibitors restoring Erk phosphorylation by chemical complementation, primary imaging in DUSP6-transfected HeLa (AID 609;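 active = compounds giving at least 50% inhibition in the cell-based MKP-3 phosphatase rescue imaging test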;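 as to inhibition: phospho-Erk level distribution per well compared with pooled transfected vehicle control wells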). Particulars: HeLa MKP-3 transfected, phospho-Erk imaging KS statistic, at 10 µM, cells stimulated with TPA for 15 min.
The target in assay [4] is Dual specificity protein phosphatase 6 (Homo sapiens) (UniProt Q16828). The description is as above. Particulars: HeLa MKP-3 transfected, phospho-Erk imaging KS statistic; at 10 µM; stronger effect = higher value; cells stimulated with TPA for 15 min.
Sequence of Dual specificity protein phosphatase 6 (Homo sapiens) (Q16828 whole entry, looked up): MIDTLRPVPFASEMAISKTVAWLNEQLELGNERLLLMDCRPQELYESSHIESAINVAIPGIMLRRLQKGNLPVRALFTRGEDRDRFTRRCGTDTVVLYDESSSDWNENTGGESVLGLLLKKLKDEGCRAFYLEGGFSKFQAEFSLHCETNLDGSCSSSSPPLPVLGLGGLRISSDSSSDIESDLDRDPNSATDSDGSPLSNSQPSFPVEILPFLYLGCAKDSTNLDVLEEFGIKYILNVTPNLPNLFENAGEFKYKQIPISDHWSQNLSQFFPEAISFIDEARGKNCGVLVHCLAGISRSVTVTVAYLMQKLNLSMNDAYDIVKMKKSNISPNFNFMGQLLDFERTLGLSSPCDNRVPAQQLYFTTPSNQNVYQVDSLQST
Assay [5] has as its target Voltage-gated potassium channel subunit beta-2 (Rattus norvegicus) (UniProt P62483). Description: KvBeta enzyme negative modulators, primary screen, biochemical, NADPH fluorescence (AID 622;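 active = fluorescence slope higher than the sample average by over 3 SD, cut at about -0.22 in these data, passing the limit was not always enough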;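 also: slope of raw intensity against log time taken from 70 to 1610 s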). To be noted: recombinant KvBeta, 4-cyanobenzaldehyde reduction, at 10 µM, stronger effect = higher value.
Assay [6] has the same target. Description: KvBeta positive modulators, primary screen, biochemical, NADPH fluorescence (AID 623;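 active = NADPH fluorescence slope more negative than the mean of all samples by about 3 SD, 99.7% confidence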;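 also: fluorescence intensity change per second fitted from 20 to 320 s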). Particulars: Recombinant KvBeta, NADPH fluorescence decrease slope, 10 min; at 10 µM; stronger effect = lower value.
In assay [7] the target is Muscarinic acetylcholine receptor M4 (Homo sapiens) (UniProt P08173). As to the kind of experiment: compounds altering M4/GIRK thallium flux, either direction, primary screen, M4 allosteric agonist project, cell-based, HEK293 M4/GIRK, BTC-AM (AID 625;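 active = fluorescence slope after compound addition differing from the mean of all tested samples at 99.7% confidence, mostly higher but some lower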;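 also: thallium influx through GIRK channels coupled to M4 in HEK293 cells with BTC-AM dye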). To be noted: at 10 µM, actives lie on both sides. In a few lines: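 Material: HEK293 cells with M4 receptor and GIRK channels; Times: cells overnight at 37 °C, BTC-AM loading 1 h, reads 2 min total; Technique: kinetic BTC-AM fluorescence sampled at 1 Hz, 10 s pre-addition baseline; Read-out basis: slope over 15–24 s of trace normalized to starting intensity; Controls: carbachol positive, DMSO negative.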
Sequence of Muscarinic acetylcholine receptor M4 (Homo sapiens) (P08173 whole entry, looked up): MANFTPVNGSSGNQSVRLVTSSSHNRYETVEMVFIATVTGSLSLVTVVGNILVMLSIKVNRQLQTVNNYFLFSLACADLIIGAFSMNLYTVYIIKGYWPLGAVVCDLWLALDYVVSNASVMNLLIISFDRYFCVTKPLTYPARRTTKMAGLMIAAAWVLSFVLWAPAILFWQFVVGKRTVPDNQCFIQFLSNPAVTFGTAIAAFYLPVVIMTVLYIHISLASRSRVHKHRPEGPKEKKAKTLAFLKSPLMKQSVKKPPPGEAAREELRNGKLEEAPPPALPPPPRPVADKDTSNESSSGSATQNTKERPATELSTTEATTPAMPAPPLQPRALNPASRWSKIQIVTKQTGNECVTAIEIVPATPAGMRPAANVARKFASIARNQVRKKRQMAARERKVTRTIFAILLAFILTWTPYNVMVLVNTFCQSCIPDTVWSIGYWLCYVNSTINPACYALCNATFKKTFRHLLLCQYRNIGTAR

The nature of assay [8]: inhibitors of larval lipid processing in zebrafish, primary screen, whole organism, PED6 fluorescence, gall bladder and intestine (AID 686;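 active = a full or partial loss of lipid-probe fluorescence in the fish gall bladder, intestine or both, judged by eye; inactive = no fluorescence loss, or compound toxic to the fish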;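 also: larvae 5 to 7 days old with five fish per well; signal comes from phospholipase A2 cleavage of quenched PED6 carried via bile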). Particulars: Zebrafish larvae PED6 lipid processing, fluorescence scoring; screened at 20 µM (by protocol). Put shortly: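 Incubation: overnight exposure of larvae to compound plus PED6 / Test system: live zebrafish larvae aged 5-7 days, whole organism / Amount: 5 larvae per well / Read-out basis: visual per-well fluorescence inhibition score / Signal: visual fluorescence microscopy scoring of gall bladder, gut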

The nature of assay [9]: inhibitors of Chlamydomonas gravitaxis, primary screen, whole organism, Chlamydomonas reinhardtii, WT vs cilia-less mutant, absorbance, 96-well (AID 463189;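 active = inhibition at or above 50% relative to wild type and mutant plate controls; inactive = inhibition below 50%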;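 also: 0% = wild type cc124 cells in DMSO and 100% = ciliumless bld1 mutant cells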). To be noted: OD600 absorbance, 2 days, at 10 µM, stronger effect = higher value.
Where [10] appears, read: measured here: cell density z-score.
The mark [11] stands for this setting: measured here: nuclear c-Myc green intensity z-score.
The mark [12] stands for this setting: measured here: nuclear pErk red intensity z-score, stronger effect = higher value.

Sequence of Voltage-gated potassium channel subunit beta-2 (Rattus norvegicus) (P62483 whole entry, looked up): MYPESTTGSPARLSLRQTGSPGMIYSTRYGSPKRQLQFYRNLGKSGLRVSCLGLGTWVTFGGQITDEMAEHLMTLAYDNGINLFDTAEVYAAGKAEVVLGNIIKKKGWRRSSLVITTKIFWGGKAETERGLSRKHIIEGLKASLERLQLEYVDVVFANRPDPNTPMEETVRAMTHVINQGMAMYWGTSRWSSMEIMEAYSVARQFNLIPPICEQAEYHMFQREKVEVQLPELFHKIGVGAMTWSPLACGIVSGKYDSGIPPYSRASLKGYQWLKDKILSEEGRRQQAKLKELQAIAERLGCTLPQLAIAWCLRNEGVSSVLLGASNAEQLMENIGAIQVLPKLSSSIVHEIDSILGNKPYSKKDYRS

Consider `COCCn1c(SCc2c(F)cccc2Cl)nc2c1c(=O)[nH]c(=O)n2C`, for which the cell count in assay [1] came to 654. Moreover, the inhibition in [1] was 3.4% (inactive); in assay [2], -11.2% (inactive); in assay [4] it was 40.7% (inactive); in assay [9] it was 15.2% (inactive). In assay [2], this compound returned a nuclei count of 115%. Also, the z-score was 1.7 in [3] (setting [10]), -2.3 in assay [3] (setting [11]) and -0.397 in assay [3] (setting [12]). Also, the results for the fluorescence slope in assay [5] and in [7] were -0.44 (inactive) and 0.00509 (inactive), respectively. Besides, the NADPH fluorescence slope in [6] is -5.5e-05 (inactive). The compound was classed as inactive in assay [8].

For the compound `COc1ccc(OC)c(C2/C(=C(/O)c3ccccc3)C(=O)C(=O)N2Cc2ccco2)c1` (centres undefined), in [1], the cell count stood at 675. Also, the inhibition in assay [1] is -11.7% (inactive); in assay [2] it was -58% (inactive); in assay [4] it was -11.4% (inactive); in [9], 5.53% (inactive). The compound also had a nuclei count in assay [2] of 169%. For the same compound, the z-score in assay [3] (setting [10]) was 0.317; in [3] (setting [11]) it was -0.841; in [3] (setting [12]) it was 0.437. Further, the fluorescence slope in [5] is -0.522 (inactive); in assay [7], 0.00485 (inactive). In addition, the NADPH fluorescence slope in assay [6] was -2.7e-05 (inactive). Moreover, the call in [8] was inactive.

Turning to `Cc1nc(SCC(=O)Nc2ccc3c(c2)OCO3)c(C#N)c2c1CCCC2`, the cell count in assay [1] worked out at 490. In addition, the inhibition is 1.3% (inactive) in [1], -215% (inactive) in [2], 9.37% (inactive) in [4] and 19.8% (inactive) in assay [9]. In addition, in assay [2], the nuclei count is 145%. The z-score is -0.268 in [3] (setting [10]), -1.41 in [3] (setting [11]) and 0.298 in assay [3] (setting [12]). The figures for the fluorescence slope in assay [5] and in assay [7] were -0.472 (inactive) and 0.00555 (inactive), respectively. The NADPH fluorescence slope in [6] was -4e-05 (inactive). Also, the result in assay [8] was inactive.

Consider `O=S(=O)(c1cccc2nsnc12)N1CCN(C/C=C/c2ccccc2)CC1`, for which, in assay [1], the cell count is 680. In addition, the inhibition in assay [1] is 3.2% (inactive); in assay [2] it was 16.6% (inactive); in assay [4] it was 1.9e-07% (inactive); in assay [9] it was 45.8% (inactive). This compound had a nuclei count in [2] of 117%. For the same compound, the z-score in assay [3] (setting [10]) is -0.555; in assay [3] (setting [11]) it was -0.43; in assay [3] (setting [12]) it was 0.591. Moreover, the fluorescence slope is -0.527 (inactive) in [5] and 0.00411 (inactive) in [7]. Moreover, the NADPH fluorescence slope in [6] was -5.7e-05 (inactive). In [8], the compound was classed as inactive.

As for `CCOc1ccc(C2C(C#N)=C(N)Oc3cc(C)n(CCN4CCOCC4)c(=O)c32)cc1OCC` (centres undefined), the cell count in [1] was 556. In addition, the inhibition in assay [1] was -10.8% (inactive); in assay [2] it was -15.2% (inactive); in [4], -10.1% (inactive); in [9] it was 7.88% (inactive). This compound had a nuclei count in assay [2] of 167%. The z-score is -0.219 in assay [3] (setting [10]), 1.25 in assay [3] (setting [11]) and -0.841 in [3] (setting [12]). The fluorescence slope is -0.458 (inactive) in [5] and 0.0054 (inactive) in [7]. In assay [6], the NADPH fluorescence slope is -4.1e-05 (inactive). Moreover, the outcome in assay [8] was inactive.

For `Cc1cc(C)n(S(=O)(=O)/C=C/c2ccccc2)n1`, the cell count in [1] worked out at 395. The inhibition in assay [1] was -10.4% (inactive); in assay [2], -329% (inactive); in assay [4], -10.6% (inactive); in assay [9] it was 25.5% (inactive). In assay [2], the nuclei count is 150%. In addition, the z-score in assay [3] (setting [10]) is 8.45e-06; in [3] (setting [11]), -0.53; in assay [3] (setting [12]), 0.596. Also, the fluorescence slope in assay [5] was -0.475 (inactive); in [7], 0.00397 (inactive). Moreover, the NADPH fluorescence slope in assay [6] is -0.000103 (inactive). Also, the compound was classed as inactive in assay [8].

As to `CCOC(=O)c1[nH]c2ccccc2c1N=CN(CC)CC`, the cell count in assay [1] came out at 684. Also, the inhibition was 0.2% (inactive) in assay [1], -230% (inactive) in [2], 1.9e-07% (inactive) in assay [4] and -14.4% (inactive) in assay [9]. In [2], this compound registered a nuclei count of 160%. The z-score is -0.555 in assay [3] (setting [10]), 0.832 in [3] (setting [11]) and 0.765 in [3] (setting [12]). Besides, the fluorescence slope in [5] is -0.472 (inactive); in assay [7], 0.00609 (inactive). In assay [6], the NADPH fluorescence slope was -5.6e-05 (inactive). In addition, the call in [8] was inactive.

With `O=C1c2ccccc2-c2onc3ccc(NCc4ccco4)c1c23`, the cell count in assay [1] was 705. The inhibition in assay [1] is -2.6% (inactive); in assay [2], -23.9% (inactive); in [4], 10.9% (inactive); in assay [9] it was -2.14% (inactive). In addition, the nuclei count in [2] stood at 118%. The results for the z-score in assay [3] (setting [10]), in assay [3] (setting [11]) and in [3] (setting [12]) were 0.599, -0.783 and 0.692, respectively. For the same compound, the fluorescence slope was -0.14 (inactive) in assay [5] and 0.000102 (inactive) in assay [7]. In addition, the NADPH fluorescence slope in assay [6] is 1.2e-05 (inactive). Besides, in [8], the outcome is “active; no signal in gallbladder and intestine”.

Consider `CCC(NC(=O)NC1=NCCS1)(C(F)(F)F)C(F)(F)F`, for which the cell count in [1] was 772. For the same compound, the inhibition in [1] is 2.9% (inactive); in assay [2], -60% (inactive); in assay [4] it was 20.2% (inactive); in assay [9] it was -2.29% (inactive). In assay [2], the nuclei count is 150%. Moreover, the z-score in [3] (setting [10]) was 0.622; in assay [3] (setting [11]), -0.646; in assay [3] (setting [12]) it was 0.179. Further, the fluorescence slope in assay [5] is -0.433 (inactive); in assay [7], 0.00527 (inactive). Further, the NADPH fluorescence slope in [6] was -7.2e-05 (inactive). Moreover, in [8], the outcome was inactive.

With `O=C(NCc1cccnc1)NC(C(F)(F)F)C(F)(F)F`, the cell count in assay [1] came to 671. In addition, the inhibition is -1.2% (inactive) in [1], -24.5% (inactive) in [2], 1.63% (inactive) in assay [4] and -3.5% (inactive) in [9]. In assay [2], this compound gave a nuclei count of 148%. The z-score was 0.957 in assay [3] (setting [10]), -0.408 in assay [3] (setting [11]) and -4.89 in assay [3] (setting [12]). Besides, the fluorescence slope is -0.454 (inactive) in [5] and 0.00444 (inactive) in [7]. In assay [6], the NADPH fluorescence slope is -5.1e-05 (inactive). Besides, in [8], the compound was called inactive.

`CCOC(=O)c1[nH]c2ccccc2c1NC(=O)CN(C)C`: the cell count in [1] stood at 656. Moreover, the inhibition in assay [1] was 2.2% (inactive); in assay [2], -136% (inactive); in assay [4] it was 7.93% (inactive); in assay [9], -6.18% (inactive). Moreover, the nuclei count in [2] was determined as 180%. For the same compound, the values for the z-score in assay [3] (setting [10]), in assay [3] (setting [11]) and in [3] (setting [12]) were 0.955, 0.5 and -0.213, respectively. The results for the fluorescence slope in assay [5] and in assay [7] were -0.476 (inactive) and 0.00584 (inactive), respectively. Further, the NADPH fluorescence slope in assay [6] was -4.7e-05 (inactive). The result in [8] was inactive.

Take `CCCC(=O)N1CCc2[nH]c3ccccc3c2C1`: in assay [1], the cell count stood at 502. Besides, the inhibition in assay [1] is 4.2% (inactive); in [2] it was 1.1% (inactive); in assay [4], -5.62% (inactive); in assay [9] it was -3.97% (inactive). Besides, the nuclei count in assay [2] was determined as 167%. Further, the z-score is 0.76 in assay [3] (setting [10]), 0.615 in assay [3] (setting [11]) and -0.975 in assay [3] (setting [12]). In addition, the fluorescence slope was -0.485 (inactive) in assay [5] and 0.0054 (inactive) in assay [7]. In assay [6], the NADPH fluorescence slope was -2.8e-05 (inactive). For the same compound, the compound was classed as inactive in assay [8].

On to `CC(=O)N1CCN(C2c3cccc4cccc(c34)C2NS(=O)(=O)c2ccccc2)CC1` (centres undefined), for which, in assay [1], the cell count was determined as 507. The inhibition in assay [1] is -0.3% (inactive); in assay [2], -19.2% (inactive); in assay [4] it was 33.3% (inactive); in [9], 30.1% (inactive). This compound also returned a nuclei count in assay [2] of 101%. The z-score in assay [3] (setting [10]) is 1.9; in [3] (setting [11]), -1.56; in assay [3] (setting [12]), -0.633. Also, the fluorescence slope was -0.462 (inactive) in [5] and 0.00522 (inactive) in assay [7]. In assay [6], the NADPH fluorescence slope is -4.4e-05 (inactive). In addition, the call in assay [8] was inactive.
